Laboratory results published in article PMC3065392 (Lipids, 2010).

Biological target: T1, ADRP (adipose differentiation-related protein) (Mus musculus, UniProt P43883)
T1 sequence (P43883 2-425): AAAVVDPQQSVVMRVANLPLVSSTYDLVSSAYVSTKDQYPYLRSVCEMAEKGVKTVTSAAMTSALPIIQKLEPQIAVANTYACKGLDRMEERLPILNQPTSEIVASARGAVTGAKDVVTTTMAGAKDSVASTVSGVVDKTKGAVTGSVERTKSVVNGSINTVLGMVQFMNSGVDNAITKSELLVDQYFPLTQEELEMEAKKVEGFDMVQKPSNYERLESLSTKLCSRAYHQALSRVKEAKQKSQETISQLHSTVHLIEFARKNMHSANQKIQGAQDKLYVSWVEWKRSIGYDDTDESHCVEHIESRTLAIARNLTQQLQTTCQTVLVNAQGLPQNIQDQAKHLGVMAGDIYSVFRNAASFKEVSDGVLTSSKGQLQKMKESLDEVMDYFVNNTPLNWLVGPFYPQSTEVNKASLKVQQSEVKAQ
Test: fluorescence saturation binding titration, single-site fit
How it was run: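 Stepwise titration of the NBD-labelled lipid (NBD-sphingomyelin or NBD-phosphatidylcholine, 100 µM stock) into ADRP (180 nM) in 10 mM phosphate buffer, pH 7.4. After each addition, samples were mixed 3–4 min at 25°C and the NBD probe was excited; emission 490–600 nm was integrated and corrected for blank and background. Kd and Bmax come from a single-site fit of three independent measurements (mean ± SE).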

Row | Structure (SMILES) | Kd
1 | CCCCCCCCCCCCCCCC(=O)OC[C@H](COP(=O)([O-])OCC[N+](C)(C)C)OC(=O)CCCCCNc1ccc([N+](=O)[O-])c2nonc12 [NBD-phosphatidylcholine, 2-(6-(7-nitrobenz-2-oxa-1,3-diazol-4-yl)amino)hexanoyl-1-hexadecanoyl-sn-glycero-3-phosphocholine] | 15 ± 3 nM
2 | CCCCCCCCCCCCC/C=C/[C@@H](O)[C@H](COP(=O)([O-])OCC[N+](C)(C)C)NC(=O)CCCCCNc1ccc([N+](=O)[O-])c2nonc12 [NBD-sphingomyelin, 6-((N-(7-nitrobenz-2-oxa-1,3-diazol-4-yl)amino)-hexanoyl)sphingosyl-phosphocholine] | 257 ± 64 nM
